Reference: ChEMBL document CHEMBL4270513, “Replacement of Arg with Nle and modified D-Phe in the core sequence of MSHs, Ac-His-D-Phe-Arg-Trp-NH2, leads to hMC1R selectivity and pigmentation” (Eur J Med Chem, 2018)
Active and inactive are the calls of the source. The rule behind the calls is not given here. Square brackets hold non-standard residues; d marks the D form. Peptide text beside a SMILES is read from it. dPhe(4-CF3) = N[C@H](Cc1ccc(C(F)(F)F)cc1)C(=O)O; dPhe(4-Br) = N[C@H](Cc1ccc(Br)cc1)C(=O)O; dPhe(4-Cl) = N[C@H](Cc1ccc(Cl)cc1)C(=O)O; dPhe(4-F) = N[C@H](Cc1ccc(F)cc1)C(=O)O; d2Nal = N[C@H](Cc1ccc2ccccc2c1)C(=O)O; Nle = CCCC[C@H](N)C(=O)O

What was measured:
Melanocortin receptor 5 [1] = biological target: T1, Melanocortin receptor 5 (Homo sapiens, UniProt P33032); assay: Displacement of [125I]-[Nle4,d-Phe7]-alpha-MSH from human MC5R expressed in HEK293 cells after 40 mins by gamma counting analysis; type: cell-based
T1 sequence (P33032 whole entry): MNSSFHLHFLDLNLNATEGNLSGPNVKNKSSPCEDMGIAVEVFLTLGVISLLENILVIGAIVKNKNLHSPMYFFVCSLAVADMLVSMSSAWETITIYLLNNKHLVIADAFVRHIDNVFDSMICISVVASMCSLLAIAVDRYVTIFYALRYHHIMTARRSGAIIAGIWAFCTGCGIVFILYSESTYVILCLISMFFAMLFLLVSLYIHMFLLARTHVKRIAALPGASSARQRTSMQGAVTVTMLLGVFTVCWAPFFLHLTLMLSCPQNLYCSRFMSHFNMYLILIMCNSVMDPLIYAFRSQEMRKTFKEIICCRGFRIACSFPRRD

Melanocortin receptor 3 [2] = biological target: T2, Melanocortin receptor 3 (Homo sapiens, UniProt P41968); assay: Agonist activity at human MC3R expressed in HEK293 cells after 3 mins by cAMP assay; type: functional, cell-based
T2 sequence (P41968 whole entry): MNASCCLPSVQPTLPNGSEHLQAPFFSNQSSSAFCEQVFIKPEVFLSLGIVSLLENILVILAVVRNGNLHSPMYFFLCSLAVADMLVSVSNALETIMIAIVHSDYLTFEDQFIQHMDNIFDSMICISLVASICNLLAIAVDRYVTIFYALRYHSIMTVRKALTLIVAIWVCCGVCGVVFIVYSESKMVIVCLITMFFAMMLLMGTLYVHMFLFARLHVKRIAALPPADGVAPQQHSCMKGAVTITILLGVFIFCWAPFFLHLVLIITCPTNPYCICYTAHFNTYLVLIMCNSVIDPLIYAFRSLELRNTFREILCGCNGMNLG

Melanocortin receptor 5 [3] = biological target: T1, Melanocortin receptor 5; assay: Agonist activity at human MC5R expressed in HEK293 cells after 3 mins by cAMP assay; type: functional, cell-based
Melanocortin receptor 3 [4] = biological target: T2, Melanocortin receptor 3; assay: Displacement of [125I]-[Nle4,d-Phe7]-alpha-MSH from human MC3R expressed in HEK293 cells after 40 mins by gamma counting analysis; type: cell-based
[5] = biological target: T3, Melanocyte-stimulating hormone receptor (Homo sapiens, UniProt Q01726); assay: Displacement of [125I]-[Nle4,d-Phe7]-alpha-MSH from human MC1R expressed in HEK293 cells after 40 mins by gamma counting analysis; type: cell-based
[6] = biological target: T3, Melanocyte-stimulating hormone receptor; assay: Agonist activity at human MC1R expressed in HEK293 cells after 3 mins by cAMP assay; type: functional, cell-based
Melanocortin receptor 5 [7] = biological target: T1, Melanocortin receptor 5; assay: Agonist activity at human MC5R expressed in HEK293 cells at 10 uM after 3 mins by cAMP assay relative to MT-2; type: functional, cell-based
Method in brief: (§1)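 cAMP produced at a single 10 μM peptide concentration, expressed as % of the response to MT-II run as control; 0% accumulation reported as no activity.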

Melanocortin receptor 3 [8] = biological target: T2, Melanocortin receptor 3; assay: Displacement of [125I]-[Nle4,d-Phe7]-alpha-MSH from human MC3R expressed in HEK293 cells at 10 uM after 40 mins by gamma counting analysis relative to control; type: cell-based
Method in brief: (§2)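 Binding efficiency = maximal % displacement of [125I]-NDP-α-MSH observed at 10 μM peptide; 0% displacement at 10 μM scored as no binding.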

[9] = biological target: T3, Melanocyte-stimulating hormone receptor; assay: Agonist activity at human MC1R expressed in HEK293 cells at 10 uM after 3 mins by cAMP assay relative to MT-2; type: functional, cell-based; method in brief: as §1
Melanocortin receptor 3 [10] = biological target: T2, Melanocortin receptor 3; assay: Agonist activity at human MC3R expressed in HEK293 cells at 10 uM after 3 mins by cAMP assay relative to MT-2; type: functional, cell-based; method in brief: as §1
Melanocortin receptor 5 [11] = biological target: T1, Melanocortin receptor 5; assay: Displacement of [125I]-[Nle4,d-Phe7]-alpha-MSH from human MC5R expressed in HEK293 cells at 10 uM after 40 mins by gamma counting analysis relative to control; type: cell-based; method in brief: as §2
[12] = biological target: T3, Melanocyte-stimulating hormone receptor; assay: Displacement of [125I]-[Nle4,d-Phe7]-alpha-MSH from human MC1R expressed in HEK293 cells at 10 uM after 40 mins by gamma counting analysis relative to control; type: cell-based; method in brief: as §2
Melanocortin receptor 4 [13] = biological target: T4, Melanocortin receptor 4 (Homo sapiens, UniProt P32245); assay: Displacement of [125I]-[Nle4,d-Phe7]-alpha-MSH from human MC4R expressed in HEK293 cells after 40 mins by gamma counting analysis; type: cell-based
T4 sequence (P32245 whole entry): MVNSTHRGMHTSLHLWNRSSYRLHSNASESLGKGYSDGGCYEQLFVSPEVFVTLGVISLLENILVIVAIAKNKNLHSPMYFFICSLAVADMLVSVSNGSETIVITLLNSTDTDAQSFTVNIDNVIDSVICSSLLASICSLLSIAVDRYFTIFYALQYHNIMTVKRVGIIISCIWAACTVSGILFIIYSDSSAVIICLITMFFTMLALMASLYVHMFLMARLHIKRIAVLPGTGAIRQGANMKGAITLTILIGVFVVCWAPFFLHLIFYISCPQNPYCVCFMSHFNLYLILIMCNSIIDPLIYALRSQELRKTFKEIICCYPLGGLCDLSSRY

Melanocortin receptor 4 [14] = biological target: T4, Melanocortin receptor 4; assay: Agonist activity at human MC4R expressed in HEK293 cells after 3 mins by cAMP assay; type: functional, cell-based
Anolis carolinensis = assay: Induction of pigmentation effect in lizard at 3 ug/g, ip at 1 hr post dose; type: functional, organism-based
Method in brief: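 Anolis carolinensis lizards, peptide dissolved in saline at 1 mM, single intraperitoneal dose of 3 μg/g body weight; vehicle-injected animals as control. Skin colour change versus pre-injection appearance scored visually and photographed, followed up to 24 h.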

Homo sapiens [15] = organism: Homo sapiens; assay: Selectivity ratio of EC50 for human MC5R to EC50 for human MC1R
Homo sapiens [16] = organism: Homo sapiens; assay: Selectivity ratio of EC50 for human MC3R to EC50 for human MC1R
Homo sapiens [17] = organism: Homo sapiens; assay: Selectivity ratio of EC50 for human MC4R to EC50 for human MC1R

| SMILES | IC50 (Melanocortin receptor 5 [1]) | EC50 (Melanocortin receptor 3 [2]) | EC50 (Melanocortin receptor 5 [3]) | IC50 (Melanocortin receptor 3 [4]) | IC50 [5] | EC50 [6] | Activity (Melanocortin receptor 5 [7]) | %max (Melanocortin receptor 3 [8]) | Activity [9] | Activity (Melanocortin receptor 3 [10]) | %max (Melanocortin receptor 5 [11]) | %max [12] | IC50 (Melanocortin receptor 4 [13]) | EC50 (Melanocortin receptor 4 [14]) | Ratio EC50 (Homo sapiens [15]) | Ratio EC50 (Homo sapiens [16]) | Ratio EC50 (Homo sapiens [17]) | Activity (Anolis carolinensis) |
| --- | --- | --- | --- | --- | --- | --- | --- | --- | --- | --- | --- | --- | --- | --- | --- | --- | --- | --- |
| CC(=O)N[C@@H](Cc1cnc[nH]1)C(=O)N[C@H](Cc1ccccc1)C(=O)N[C@@H](CCCNC(=N)N)C(=O)N[C@@H](Cc1c[nH]c2ccccc12)C(N)=O |  |  |  |  |  |  | 63% | 100% | 100% | 100% | 100% | 100% |  |  |  |  |  |  |
| CCCC[C@H](NC(=O)[C@@H](Cc1ccc(Cl)cc1)NC(=O)[C@H](Cc1cnc[nH]1)NC(C)=O)C(=O)N[C@@H](Cc1c[nH]c2ccccc12)C(N)=O (Ac-H[dPhe(4-Cl)][Nle]W-NH2) |  | 116 nM | 433 nM | > 1000 nM | 122 nM | 6.5 nM | 52% | 45% | 100% | 87% | 0% | 81% | > 1000 nM | 17 nM |  |  |  |  |
| CCCC[C@H](NC(=O)[C@@H](Cc1ccc(F)cc1)NC(=O)[C@H](Cc1cnc[nH]1)NC(C)=O)C(=O)N[C@@H](Cc1c[nH]c2ccccc12)C(N)=O (Ac-H[dPhe(4-F)][Nle]W-NH2) |  | 315 nM |  | > 1000 nM | 243 nM | 25 nM | 0% | 13% | 100% | 100% | 0% | 33% | > 1000 nM | 280 nM |  |  |  |  |
| CCCC[C@H](NC(=O)[C@@H](Cc1ccccc1)NC(=O)[C@@H]1CCCN1C(C)=O)C(=O)N[C@@H](Cc1c[nH]c2ccccc12)C(N)=O (Ac-P[dF][Nle]W-NH2) |  |  |  | > 1000 nM |  |  | 0% | 65% | 0% | 0% | 0% | 0% |  |  |  |  |  |  |
| CCCC[C@H](NC(=O)[C@@H](Cc1ccc(Br)cc1)NC(=O)[C@@H]1CCCN1C(C)=O)C(=O)N[C@@H](Cc1c[nH]c2ccccc12)C(N)=O (Ac-P[dPhe(4-Br)][Nle]W-NH2) |  | > 1000 nM |  | > 1000 nM | 80 nM | > 1000 nM | 0% | 76% | 39% | 23.1% | 0% | 30% | 10 nM |  |  |  |  |  |
| CCCC[C@H](NC(=O)[C@@H](Cc1ccc(C(F)(F)F)cc1)NC(=O)[C@@H]1CCCN1C(C)=O)C(=O)N[C@@H](Cc1c[nH]c2ccccc12)C(N)=O (Ac-P[dPhe(4-CF3)][Nle]W-NH2) |  |  |  | > 1000 nM |  |  | 0% | 33% | 0% | 0% | 0% | 0% | 2.1 nM |  |  |  |  |  |
| CCCC[C@H](NC(=O)[C@@H](Cc1ccc(Cl)cc1)NC(=O)[C@@H]1CCCN1C(C)=O)C(=O)N[C@@H](Cc1c[nH]c2ccccc12)C(N)=O (Ac-P[dPhe(4-Cl)][Nle]W-NH2) |  | > 1000 nM |  | > 1000 nM | 1.9 nM | 3 nM | 0% | 35% | 63% | 23.1% | 0% | 18% |  |  |  |  |  |  |

Now from value to compound, other results behind:

| IC50 (Melanocortin receptor 5 [1]) | EC50 (Melanocortin receptor 3 [2]) | EC50 (Melanocortin receptor 5 [3]) | IC50 (Melanocortin receptor 3 [4]) | IC50 [5] | EC50 [6] | Activity (Melanocortin receptor 5 [7]) | %max (Melanocortin receptor 3 [8]) | Activity [9] | Activity (Melanocortin receptor 3 [10]) | %max (Melanocortin receptor 5 [11]) | %max [12] | IC50 (Melanocortin receptor 4 [13]) | EC50 (Melanocortin receptor 4 [14]) | Ratio EC50 (Homo sapiens [15]) | Ratio EC50 (Homo sapiens [16]) | Ratio EC50 (Homo sapiens [17]) | SMILES | Activity (Anolis carolinensis) |
| --- | --- | --- | --- | --- | --- | --- | --- | --- | --- | --- | --- | --- | --- | --- | --- | --- | --- | --- |
| 109 nM | 7.1 nM | 3.9 nM | 63 nM | 105 nM | 4.3 nM |  |  |  |  |  |  |  |  |  |  |  | CC(=O)N[C@@H](Cc1cnc[nH]1)C(=O)N[C@H](Cc1ccccc1)C(=O)N[C@@H](CCCN=C(N)N)C(=O)N[C@@H](Cc1c[nH]c2ccccc12)C(N)=O |  |
|  | 255 nM |  | > 1000 nM | > 1000 nM | 418 nM | 0% | 80% | 100% | 17% | 0% | 65% | > 1000 nM | 133 nM |  |  |  | CCCC[C@H](NC(=O)[C@@H](Cc1ccc2ccccc2c1)NC(=O)[C@H](Cc1cnc[nH]1)NC(C)=O)C(=O)N[C@@H](Cc1c[nH]c2ccccc12)C(N)=O (Ac-H[d2Nal][Nle]W-NH2) |  |
| 46 nM | 120 nM | 37 nM | > 1000 nM | 50 nM | 52 nM | 48% | 15% | 100% | 100% | 44% | 42% | 65 nM | 928 nM |  |  |  | CCCC[C@H](NC(=O)[C@@H](Cc1ccccc1)NC(=O)[C@H](Cc1cnc[nH]1)NC(C)=O)C(=O)N[C@@H](Cc1c[nH]c2ccccc12)C(N)=O (Ac-H[dF][Nle]W-NH2) |  |
|  | 57 nM | > 1000 nM | 224 nM | 154 nM | 11 nM | 33% | 51% | 100% | 93% | 0% | 61% | 53 nM | 36 nM |  |  |  | CCCC[C@H](NC(=O)[C@@H](Cc1ccc(Br)cc1)NC(=O)[C@H](Cc1cnc[nH]1)NC(C)=O)C(=O)N[C@@H](Cc1c[nH]c2ccccc12)C(N)=O (Ac-H[dPhe(4-Br)][Nle]W-NH2) |  |
| 37 nM | 252 nM | > 1000 nM | 90 nM | 339 nM | 10 nM | 44% | 62% | 100% | 85% | 37% | 49% | 835 nM | 407 nM | > 100 | 25 | 41 | CCCC[C@H](NC(=O)[C@@H](Cc1ccc(C(F)(F)F)cc1)NC(=O)[C@H](Cc1cnc[nH]1)NC(C)=O)C(=O)N[C@@H](Cc1c[nH]c2ccccc12)C(N)=O (Ac-H[dPhe(4-CF3)][Nle]W-NH2) | Active |
|  | > 1000 nM |  | 46.8 nM | 0.74 nM | > 1000 nM | 0% | 35% | 46% | 56% | 0% | 28% |  |  |  |  |  | CCCC[C@H](NC(=O)[C@@H](Cc1ccc(F)cc1)NC(=O)[C@@H]1CCCN1C(C)=O)C(=O)N[C@@H](Cc1c[nH]c2ccccc12)C(N)=O (Ac-P[dPhe(4-F)][Nle]W-NH2) |  |
